Assay results: ChEMBL document CHEMBL1144485, “The synthesis and the in vitro cytotoxicity studies of bisnaphthalimidopropyl polyamine derivatives against colon cancer cells and parasite Leishmania infantum” (Bioorg Med Chem, 2007)

How the values were obtained:
Caco-2 [1] = test: Cytotoxicity activity against Caco-2 cells after 24 by MTT assay; type: cell-based; conditions: Homo sapiens
In short: (§1)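 Caco-2 cells in Earle's MEM with 10% FCS, glutamine, non-essential amino acids, penicillin/streptomycin; seeded at 2 × 10^4 cells cm−2, 24 h before drug. Compounds (stock in 20% DMSO, diluted in medium) at 0.01–40 µM for 24 or 48 h, 37 °C. MTT 1 mg/ml in serum-free medium 4 h, DMSO solubilisation, A560. IC50 = 50% absorbance reduction vs control from fitted log line; six replicates, mean ± SD.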

Leishmania infantum = test: Cytotoxicity activity against Leishmania infantum after 72 hrs by MTT assay; type: functional, organism-based
In short: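 L. infantum promastigotes (clone MHOM/MA671TMA-P263), log phase (2-day culture), grown at 27 °C in RPMI with 10% heat-inactivated FBS, 2 mM glutamine, 20 mM Hepes, penicillin/streptomycin. 10^6/ml exposed to serial drug concentrations (0.30–100 µM) for 3 days, 27 °C. MTT 0.25 mg/ml final, 4 h, 27 °C; SDS/DMF pH 4.8 lysis 1 h at 37 °C, A550. Growth IC50 by linear regression; at least five assays, ± SD.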

Caco-2 [2] = test: Cytotoxicity activity against Caco-2 cells after 48 by MTT assay; type: cell-based; conditions: Homo sapiens; in short: as §1

`O=C1c2cccc3cccc(c23)C(=O)N1CCCNCCCCCCCCCNCCCN1C(=O)c2cccc3cccc(c23)C1=O` [BNIPDANON] gave an IC50 (Caco-2 [1]) of 3600 nM, an IC50 (Leishmania infantum) of 780 nM and an IC50 (Caco-2 [2]) of 670 nM.
`O=C1c2cccc3cccc(c23)C(=O)N1CCCNCCCCCCCCNCCCN1C(=O)c2cccc3cccc(c23)C1=O` [BNIPDAOCT] gave an IC50 (Caco-2 [1]) of 6200 nM, an IC50 (Leishmania infantum) of 780 nM and an IC50 (Caco-2 [2]) of 3200 nM.
`O=C1c2cccc3cccc(c23)C(=O)N1CCCNCCCCNCCCNCCCN1C(=O)c2cccc3cccc(c23)C1=O` [BNIPSPD] was tested, and the IC50 (Caco-2 [1]) was 470 nM, the IC50 (Leishmania infantum) was 470 nM and the IC50 (Caco-2 [2]) was 150 nM.
For `O=C1c2cccc3cccc(c23)C(=O)N1CCCNCCCNCCCNCCCN1C(=O)c2cccc3cccc(c23)C1=O` [BNIPDPTA], the IC50 (Caco-2 [1]) was 5140 nM, the IC50 (Leishmania infantum) was 1540 nM and the IC50 (Caco-2 [2]) was 1540 nM.
For `O=C1c2cccc3cccc(c23)C(=O)N1CCCNCCNCCNCCCN1C(=O)c2cccc3cccc(c23)C1=O` [BNIPDETA], the IC50 (Caco-2 [1]) was 21700 nM, the IC50 (Leishmania infantum) was 740 nM and the IC50 (Caco-2 [2]) was 22300 nM.
Work on `O=C1c2cccc3cccc(c23)C(=O)N1CCCNCCCCCCCCCCNCCCN1C(=O)c2cccc3cccc(c23)C1=O` [BNIPDADEC] yielded an IC50 (Caco-2 [1]) of 770 nM and an IC50 (Caco-2 [2]) of 360 nM.
